Active and inactive are the calls of the source. The calls are words filed in the database; no cut-off is given here.
Key:
Candida albicans [1] = assay: Antimicrobial activity against Candida albicans at 11.6 uM in presence of 10 mM NaPB; format: functional
Summary of the method: (§1)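 YNB-grown C. albicans (CAF4-2) washed and resuspended at 10⁶ cells/ml in 10, 20, 50 or 100 mM sodium phosphate buffer pH 7.4; peptide 2.9 to 11.6 μM, 1 h at 30°C; 500-cell aliquots plated on YNB agar, 48 h room temperature; loss of viability = [1 − (treated/buffer-only colonies)] × 100; at least three independent experiments, mean ± SD.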

Candida albicans [2] = assay: Antimicrobial activity against Candida albicans at 11.6 uM in presence of 20 mM NaPB; format: functional; summary of the method: as §1
Candida albicans [3] = assay: Antimicrobial activity against Candida albicans at 11.6 uM in presence of 50 mM NaPB; format: functional; summary of the method: as §1
Candida albicans [4] = assay: Antimicrobial activity against Candida albicans at 11.6 uM in presence of 100 mM NaPB; format: functional; summary of the method: as §1
Candida albicans [5] = assay: Survival of Candida albicans at 11.6 uM in presence of 0.5 mM CaCl2; format: functional
Summary of the method: (§2)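 Cells at 10⁶/ml in 10 mM sodium phosphate pH 7.4 supplemented with 0.5, 1, 5 or 25 mM CaCl₂, MgCl₂, NaCl or KCl; hBD-2 11.6 μM for 1 h at 30°C; colonies counted on YNB agar after 48 h at room temperature; survival relative to buffer-only cells; at least three independent experiments, mean ± SD.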

Candida albicans [6] = assay: Survival of Candida albicans at 11.6 uM in presence of 0.5 mM MgCl2; format: functional; summary of the method: as §2
Candida albicans [7] = assay: Survival of Candida albicans at 11.6 uM in presence of 5 mM CaCl2; format: functional; summary of the method: as §2
Candida albicans [8] = assay: Survival of Candida albicans at 11.6 uM in presence of 5 mM MgCl2; format: functional; summary of the method: as §2
Candida albicans [9] = assay: Survival of Candida albicans at 11.6 uM in presence of 0.5 mM NaCl; format: functional; summary of the method: as §2
Candida albicans [10] = assay: Survival of Candida albicans at 11.6 uM in presence of 0.5 mM KCl; format: functional; summary of the method: as §2
Candida albicans [11] = assay: Cell death in Candida albicans CAF4-2 in presence of 1 mM NaN3 relative to control; format: functional
Nakaseomyces glabratus [12] = assay: Fungicidal activity against Candida glabrata 931010 at 11.6 uM; format: functional
Summary of the method: (§3)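 C. albicans CAF4-2 and C. glabrata 931010 or 932474 at 10⁶/ml in 10 mM sodium phosphate pH 7.4, exposed to one peptide concentration (Hst 5 31 μM, hBD-2 11.6 μM, hBD-3 0.8 μM); 500-cell aliquots plated on YNB agar for 48 h at room temperature; loss of viability versus buffer-only control; triplicate.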

Nakaseomyces glabratus [13] = assay: Fungicidal activity against Candida glabrata 932474 at 11.6 uM; format: functional; summary of the method: as §3
Candida albicans [14] = assay: Fungicidal activity against Candida albicans CAF4-2 at 11.6 uM; format: functional; summary of the method: as §3
Candida albicans [15] = assay: Antimicrobial activity against Candida albicans at 1.0 uM in presence of 20 mM NaPB; format: functional
Summary of the method: (§4)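 YNB-grown yeast washed twice and resuspended at 10⁶ cells/ml in 10, 20, 50 or 100 mM sodium phosphate buffer, pH 7.4; peptide 0.2 to 1.0 μM for 1 h at 30°C. Diluted aliquots of 500 cells plated on YNB agar, 48 h at room temperature. Loss of viability = [1 − (treated colonies/buffer-only colonies)] × 100; at least three independent experiments.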

Candida albicans [16] = assay: Antimicrobial activity against Candida albicans at 1.0 uM in presence of 10 mM NaPB; format: functional; summary of the method: as §4
Candida albicans [17] = assay: Antimicrobial activity against Candida albicans at 1.0 uM in presence of 50 mM NaPB; format: functional; summary of the method: as §4
Candida albicans [18] = assay: Cell death in Candida albicans CAF4-2 at <= 0.6 uM in the presence of 1 mM NaN3 relative to control; format: functional
Nakaseomyces glabratus [19] = assay: Fungicidal activity against Candida glabrata 931010 at 0.8 uM; format: functional
Nakaseomyces glabratus [20] = assay: Fungicidal activity against Candida glabrata 932474 at 0.8 uM; format: functional
Candida albicans [21] = assay: Fungicidal activity against Candida albicans CAF4-2 at 0.8 uM; format: functional
Candida albicans [22] = assay: Cell death in Candida albicans CAF4-2 at >= 0.8 uM in presence of 1 mM NaN3 relative to control
Candida albicans [23] = assay: Induction of ATP efflux in Candida albicans CAF4-2 at 11.6 uM; format: functional, organism-based
Summary of the method: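 C. albicans CAF4-2 (10⁴ cells) mixed with peptide (Hst 5 31 μM, hBD-2 11.6 μM, hBD-3 1 μM), some cells pretreated 2 h with 1 mM NaN₃; extracellular ATP read by luminometry at 0, 5, 15, 30, 45 and 60 min; quantified against per-experiment ATP standard curves as pmol ATP per 10⁴ cells.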

Candida albicans [24] = assay: Induction of membrane permeabilization in Candida albicans assessed as calcein release at 11.6 uM after 90 min; format: functional
Summary of the method: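 Early-stationary C. albicans loaded with 5 μM (final) calcein-AM, 2 h room temperature, washed four times; 10⁶ cells with peptide, fluorescence (ex 485/em 530 nm) read every 5 min for 90 min; 100% from boiled cells (10 min), background from untreated cells; % release = (I_r − I_bkg)/(I_int − I_bkg) × 100; three independent experiments, mean ± SD.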

Candida albicans [25] = assay: Induction of ATP efflux in Candida albicans CAF4-2 at 31 uM in presence of 1 mM sodium azide; format: functional, organism-based
Summary of the method: (§5)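 10⁴ C. albicans cells given 31 μM Hst 5 or 1 μM hBD-3, with or without 2 h pretreatment in 1 mM NaN₃. Extracellular ATP read by luminometry at 0, 5, 15, 30, 45 and 60 min. Values come from per-experiment ATP standard curves, as pmol ATP per 10⁴ cells.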

Candida albicans [26] = assay: Induction of ATP efflux in Candida albicans CAF4-2 at 31 uM; format: functional, organism-based; summary of the method: as §5
Candida albicans [27] = assay: Induction of membrane permeabilization in Candida albicans assessed as calcein release at 32 uM after 90 min; format: functional
Summary of the method: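 Early-stationary yeast washed in 10 mM NaPB, loaded at 10⁷/ml with 5 μM (final) calcein-AM for 2 h at room temperature, then washed four times; 10⁶ cells given 0.8 μM hBD-3 or 32 μM Hst 5. Fluorescence (ex 485/em 530 nm) read every 5 min for 90 min. Percent release = (I_r − I_bkg)/(I_int − I_bkg) × 100, where I_int comes from boiling 10 min. Mean ± SD of three experiments.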

Nakaseomyces glabratus [28] = assay: Fungicidal activity against Candida glabrata 931010 at 31 uM; format: functional
Nakaseomyces glabratus [29] = assay: Fungicidal activity against Candida glabrata 932474 at 31 uM; format: functional
Candida albicans [30] = assay: Fungicidal activity against Candida albicans CAF4-2 at 31 uM; format: functional

CC[C@H](C)[C@H](NC(=O)CN)C(=O)NCC(=O)N[C@@H](CC(=O)O)C(=O)N1CCC[C@H]1C(=O)N[C@H](C(=O)N[C@H](C(=O)N[C@@H](CS)C(=O)N[C@@H](CC(C)C)C(=O)N[C@@H](CCCCN)C(=O)N[C@@H](CO)C(=O)NCC(=O)N[C@@H](C)C(=O)N[C@H](C(=O)N[C@@H](CS)C(=O)N[C@@H](Cc1cnc[nH]1)C(=O)N1CCC[C@H]1C(=O)N[C@H](C(=O)N[C@@H](Cc1ccccc1)C(=O)N[C@@H](CS)C(=O)N1CCC[C@H]1C(=O)N[C@@H](CCCNC(=N)N)C(=O)N[C@@H](CCCNC(=N)N)C(=O)N[C@@H](Cc1ccc(O)cc1)C(=O)N[C@@H](CCCCN)C(=O)N[C@@H](CCC(N)=O)C(=O)N[C@H](C(=O)NCC(=O)N[C@H](C(=O)N[C@@H](CS)C(=O)NCC(=O)N[C@@H](CC(C)C)C(=O)N1CCC[C@H]1C(=O)NCC(=O)N[C@H](C(=O)N[C@@H](CCCCN)C(=O)N[C@@H](CS)C(=O)N[C@@H](CS)C(=O)N[C@@H](CCCCN)C(=O)N[C@@H](CCCCN)C(=O)N1CCC[C@H]1C(=O)O)[C@@H](C)O)[C@@H](C)O)[C@@H](C)CC)C(C)C)[C@@H](C)CC)[C@@H](C)O)C(C)C
Activity (Candida albicans [1]): 95%
Activity (Candida albicans [2]): 54%
Activity (Candida albicans [3]): 29%
Activity (Candida albicans [4]): 24%
Activity (Candida albicans [5]): 69%
Activity (Candida albicans [6]): 58.4%
Activity (Candida albicans [7]): 86%
Activity (Candida albicans [8]): 97.6%
Activity (Candida albicans [9]): 24%
Activity (Candida albicans [10]): 18%
Activity (Candida albicans [11]): 15%
Activity (Nakaseomyces glabratus [12]): 20.2%
Activity (Nakaseomyces glabratus [13]): 89.6%
Activity (Candida albicans [14]): 95%

CC[C@H](C)[C@H](NC(=O)CN)C(=O)N[C@H](C(=O)N[C@@H](CC(N)=O)C(=O)N[C@H](C(=O)N[C@@H](CC(C)C)C(=O)N[C@@H](CCC(N)=O)C(=O)N[C@@H](CCCCN)C(=O)N[C@@H](Cc1ccc(O)cc1)C(=O)N[C@@H](Cc1ccc(O)cc1)C(=O)N[C@@H](CS)C(=O)N[C@@H](CCCNC(=N)N)C(=O)N[C@H](C(=O)N[C@@H](CCCNC(=N)N)C(=O)NCC(=O)NCC(=O)N[C@@H](CCCNC(=N)N)C(=O)N[C@@H](CS)C(=O)N[C@@H](C)C(=O)N[C@H](C(=O)N[C@@H](CC(C)C)C(=O)N[C@@H](CO)C(=O)N[C@@H](CS)C(=O)N[C@@H](CC(C)C)C(=O)N1CCC[C@H]1C(=O)N[C@@H](CCCCN)C(=O)N[C@@H](CCC(=O)O)C(=O)N[C@@H](CCC(=O)O)C(=O)N[C@@H](CCC(N)=O)C(=O)N[C@H](C(=O)NCC(=O)N[C@@H](CCCCN)C(=O)N[C@@H](CS)C(=O)N[C@@H](CO)C(=O)N[C@H](C(=O)N[C@@H](CCCNC(=N)N)C(=O)NCC(=O)N[C@@H](CCCNC(=N)N)C(=O)N[C@@H](CCCCN)C(=O)N[C@@H](CS)C(=O)N[C@@H](CS)C(=O)N[C@@H](CCCNC(=N)N)C(=O)N[C@@H](CCCNC(=N)N)C(=O)N[C@@H](CCCCN)C(=O)N[C@@H](CCCCN)C(=O)O)[C@@H](C)O)[C@@H](C)CC)C(C)C)C(C)C)[C@@H](C)O)[C@@H](C)CC
Activity (Candida albicans [15]): 63%
Activity (Candida albicans [16]): 98.2%
Activity (Candida albicans [17]): 18%
Activity (Candida albicans [18]): <10%
Activity (Nakaseomyces glabratus [19]): 11.5%
Activity (Nakaseomyces glabratus [20]): 53.2%
Activity (Candida albicans [21]): 98.2%
Activity (Candida albicans [22]): 36%

CC[C@H](C)[C@H](NC(=O)CN)C(=O)NCC(=O)N[C@@H](CC(=O)O)C(=O)N1CCC[C@H]1C(=O)N[C@H](C(=O)N[C@H](C(=O)N[C@@H](CS)C(=O)N[C@@H](CC(C)C)C(=O)N[C@@H](CCCCN)C(=O)N[C@@H](CO)C(=O)NCC(=O)N[C@@H](C)C(=O)N[C@H](C(=O)N[C@@H](CS)C(=O)N[C@@H](Cc1cnc[nH]1)C(=O)N1CCC[C@H]1C(=O)N[C@H](C(=O)N[C@@H](Cc1ccccc1)C(=O)N[C@@H](CS)C(=O)N1CCC[C@H]1C(=O)N[C@@H](CCCNC(=N)N)C(=O)N[C@@H](CCCNC(=N)N)C(=O)N[C@@H](Cc1ccc(O)cc1)C(=O)N[C@@H](CCCCN)C(=O)N[C@@H](CCC(N)=O)C(=O)N[C@H](C(=O)NCC(=O)N[C@H](C(=O)N[C@@H](CS)C(=O)NCC(=O)N[C@@H](CC(C)C)C(=O)N1CCC[C@H]1C(=O)NCC(=O)N[C@H](C(=O)N[C@@H](CCCCN)C(=O)N[C@@H](CS)C(=O)N[C@@H](CS)C(=O)N[C@@H](CCCCN)C(=O)N[C@@H](CCCCN)C(=O)N1CCC[C@H]1C(=O)O)[C@H](C)O)[C@H](C)O)[C@@H](C)CC)C(C)C)[C@@H](C)CC)[C@H](C)O)C(C)C
Activity (Candida albicans [23]): Active
Activity (Candida albicans [24]): 10.3%

C[C@H](NC(=O)[C@H](Cc1cnc[nH]1)NC(=O)[C@H](CO)NC(=O)[C@@H](N)CC(=O)O)C(=O)N[C@@H](CCCCN)C(=O)N[C@@H](CCCNC(=N)N)C(=O)N[C@@H](Cc1cnc[nH]1)C(=O)N[C@@H](Cc1cnc[nH]1)C(=O)NCC(=O)N[C@@H](Cc1ccc(O)cc1)C(=O)N[C@@H](CCCCN)C(=O)N[C@@H](CCCNC(=N)N)C(=O)N[C@@H](CCCCN)C(=O)N[C@@H](Cc1ccccc1)C(=O)N[C@@H](Cc1cnc[nH]1)C(=O)N[C@@H](CCC(=O)O)C(=O)N[C@@H](CCCCN)C(=O)N[C@@H](Cc1cnc[nH]1)C(=O)N[C@@H](Cc1cnc[nH]1)C(=O)N[C@@H](CO)C(=O)N[C@@H](Cc1cnc[nH]1)C(=O)N[C@@H](CCCNC(=N)N)C(=O)NCC(=O)N[C@@H](Cc1ccc(O)cc1)C(=O)O [HISTATIN 5]
Activity (Candida albicans [25]): inactive
Activity (Candida albicans [26]): Active
Activity (Candida albicans [27]): 11%
Activity (Nakaseomyces glabratus [28]): 12.2%
Activity (Nakaseomyces glabratus [29]): 29.4%
Activity (Candida albicans [30]): 97.5%

— ChEMBL document CHEMBL1142155, “Human beta-defensins kill Candida albicans in an energy-dependent and salt-sensitive manner without causing membrane disruption” (2007)
